The results in this text go back to ChEMBL document CHEMBL1795282, “Synthesis, biological evaluation, and docking studies of gigantol analogs as calmodulin inhibitors” (Eur J Med Chem, 2011).

For one assay, the species on record is Homo sapiens. As to the kind of experiment: Binding affinity to human Calmodulin M124C mutant assessed as extrinsic fluorescence quenching in phosphate buffer at pH 5.1 by mBBr fluorescence assay. Summed up:
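Ca²⁺–hCaM M124C–mBBr biosensor at 5 μM in 100 mM phosphate buffer, pH 5.1, with 10 mM CaCl₂, stirred at 37 °C and titrated with ligand. Excitation was at 381 nm, with emission scanned from 400 to 550 nm. Fractional saturation was taken as y = (F − F₀)/(F∞ − F₀) at 470 nm versus ligand concentration. Apparent constant Km, Emax and Hill coefficient came from a Hill-equation fit.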

The next assay addresses Calmodulin-1 (Homo sapiens, UniProt P0DP23). In words: Inhibition of Calmodulin-dependent PDE1 activity assessed as inorganic phosphate release after 30 min.

Active and inactive are the calls of the source. The calls are words filed in the database; no cut-off is given here.

The term Km denotes the concentration of substrate that gives half-maximal velocity. As a reminder, the IC50 is the midpoint of a concentration-inhibition curve. For the compound `COc1ccc(CCc2cc(O)cc(OC)c2)cc1`, the Km in the assay listed under Homo sapiens was 80 µM. Further, the IC50 at Calmodulin-1 is 9.38 µM.

With `COc1cc(O)cc(CCc2ccc(O)c(OC)c2)c1` [GIGANTOL], the Km in the assay filed under Homo sapiens turned out to be 60.8 µM. Besides, the IC50 at Calmodulin-1 came to 114 µM.

`COc1ccc(/C=C/C(=O)c2ccc(O)cc2)cc1`: the Km in the assay listed under Homo sapiens was found to be 10.3 µM. The IC50 on Calmodulin-1 was determined as 22.5 µM.

Regarding `COc1cc(O)cc(C(=O)/C=C/c2ccc(O)c(OC)c2)c1`, the Km in the assay listed under Homo sapiens came out at 5.31 µM. In addition, at Calmodulin-1, the IC50 worked out at 57.3 µM.

In the case of `c1ccc(Cc2ccccc2)cc1` [DIPHENYLMETHANE], the result in the assay filed under Homo sapiens was inactive. The IC50 on Calmodulin-1 was found to be 15 µM.

With `COc1cc(CCc2ccc(N(C)C)cc2)cc(OC)c1`, in the assay filed under Homo sapiens, the Km is 10 µM. For the same compound, the IC50 at Calmodulin-1 stood at 36.3 µM.

As for `COc1ccc(CCc2cc(OC)cc(OC)c2)cc1`, in the assay listed under Homo sapiens, the Km is 21.8 µM. Moreover, the IC50 at Calmodulin-1 amounted to 146 µM.

In the case of `COc1cc(Cc2ccc(O)c(OC)c2)cc(OC)c1`, the Km in the assay filed under Homo sapiens was found to be 33.1 µM. The 50% inhibitory concentration (IC50) on Calmodulin-1 came to 54.7 µM.

Consider `COc1cc(O)cc(CCc2ccc(N(C)C)cc2)c1`, for which the Km in the assay filed under Homo sapiens worked out at 12 µM. For the same compound, the IC50 at Calmodulin-1 worked out at 30.1 µM.

For the compound `CCOc1ccc(CCc2cc(OC)cc(OC)c2)cc1OC`, the Km in the assay listed under Homo sapiens came out at 9.88 µM. Moreover, the IC50 on Calmodulin-1 was 18.4 µM.

In the case of `CCOc1ccc(CCc2cc(O)cc(OC)c2)cc1OC`, in the assay filed under Homo sapiens, the Michaelis-Menten constant (Km) is 25.3 µM. On Calmodulin-1, the IC50 amounted to 54.7 µM.

On to `COc1cc(O)cc(C(=O)/C=C/c2ccc(OC)c(O)c2)c1`, for which the Km in the assay listed under Homo sapiens turned out to be 3.89 µM. Moreover, the IC50 at Calmodulin-1 stood at 37.7 µM.

As to `COc1ccc(CCCc2ccc(O)cc2)cc1`, the Km in the assay listed under Homo sapiens stood at 8.7 µM. For the same compound, at Calmodulin-1, the concentration for half-maximal inhibition (IC50) came out at 62.7 µM.

Turning to `c1ccc(COc2ccccc2)cc1`, the outcome in the assay filed under Homo sapiens was inactive. For the same compound, on Calmodulin-1, the inhibition entry was “inactive”.

As to `Oc1cccc(CCCc2ccc3c(c2)OCO3)c1`, the Km in the assay filed under Homo sapiens came to 14.2 µM. In addition, at Calmodulin-1, the IC50 amounted to 22.9 µM.

Take `COc1cc(O)cc(CCCc2ccc(O)c(OC)c2)c1`: the Km in the assay listed under Homo sapiens was found to be 54.3 µM. Besides, on Calmodulin-1, the concentration for half-maximal inhibition (IC50) was determined as 32.5 µM.

As to `Oc1cccc(CCc2ccc3c(c2)OCO3)c1`, in the assay listed under Homo sapiens, the Km was 63.8 µM. For the same compound, on Calmodulin-1, the IC50 is 75.9 µM.

With `COc1cc(O)cc(CCc2ccc3c(c2)OCO3)c1`, in the assay filed under Homo sapiens, the Km was 45.5 µM. For the same compound, the IC50 on Calmodulin-1 was 31.3 µM.

With `CCOc1ccc(CCc2cccc(O)c2)cc1OC`, in the assay filed under Homo sapiens, the Km is 58.1 µM. The IC50 on Calmodulin-1 is 46.1 µM.

Regarding `COc1cc(Cc2cccc(OC)c2O)cc(OC)c1`, the Km in the assay listed under Homo sapiens was found to be 33.8 µM. On Calmodulin-1, the IC50 came to 56.1 µM.

With `c1ccc(CCc2ccccc2)cc1`, in the assay filed under Homo sapiens, the outcome was inactive. Besides, the inhibition result at Calmodulin-1 is “inactive”.
